Measured values from different studies.
Lines come from different studies, so protocols differ.

| SMILES | cell line | test | setting | measurement | value |
| --- | --- | --- | --- | --- | --- |
| C=CC(=O)c1cccnc1Nc1cc(C(F)(F)F)ccc1OCc1ccccc1 | NCI-H226 | cell growth or viability, CCK-8 | 72 h | GI50 | 12.8 µM |
| CN(C)C(=O)c1cc2cnc(Nc3ccc(N4CCNCC4)cn3)nc2n1C1CCCC1 | human Neutrophil | reactive oxygen species, inhibitor |  | IC50 | 1.67 µM |
| O=C(O)c1cccnc1Nc1cccc(C(F)(F)F)c1 | NCI-H226 | cell growth or viability, CCK-8 | 72 h | GI50 | > 40 µM |
| O=C(O)c1ccc2c(c1)nc(Nc1cccc(Cl)c1)c1ccncc12 | NCI-H226 | cell growth or viability, resazurin | 48 h | IC50 | 14.2 µM |
| CC1(C)CCC(CN2CCN(c3ccc(C(=O)NS(=O)(=O)c4ccc(NCC5CCOCC5)c([N+](=O)[O-])c4)c(Oc4cnc5[nH]ccc5c4)c3)CC2)=C(c2ccc(Cl)cc2)C1 | SU-DHL-8 | cell growth or viability, ATP luminescence | 48 h | IC50 | 5.38 µM |
| C=CC(=O)N1CCN(c2nc(=O)n(-c3c(C)ccnc3C(C)C)c3nc(-c4c(O)cccc4F)c(F)cc23)[C@@H](C)C1 | Calu-1 | cell growth or viability, ATP luminescence |  | IC50 | 0.00775 µM |
| C=CC(=O)NC1CCN(c2ncc3ncnc(Nc4ccc(Oc5ccc6c(c5)ncn6C)c(C)c4)c3n2)CC1 | Hs766T | cell growth or viability |  | EC50 | 1.15 µM |
| C=C(F)C(=O)N1CCN(c2nc(OC[C@@H]3CCCN3C)nc3c2CCN(c2cccc4cccc(Cl)c24)C3)C[C@@H]1CC#N | Calu-1 | cell growth or viability, ATP luminescence | 3D culture | IC50 | 0.0409 µM |
| CC(C)c1ccccc1[C@@H]1CCCN1C1CC2(CCN(c3ccc(C(=O)NS(=O)(=O)c4ccc(NC[C@H]5CC[C@](C)(O)CC5)c([N+](=O)[O-])c4)c(Oc4cnc5[nH]ccc5c4)c3)CC2)C1 | MINO | cell growth or viability, ATP luminescence | 48 h | IC50 | 0.013 µM |
